Experimental findings from ChEMBL document CHEMBL4433221, “Novel Sustainable-by-Design HDAC Inhibitors for the Treatment of Alzheimer's Disease” (ACS Med Chem Lett, 2019) are described below.

The source made the active and inactive calls. No cut-off for these calls is given here. Where only a bound is given, the exact number is not on record here.

One data set concerns the target Histone deacetylase 1 (Homo sapiens, UniProt Q13547). The data set can be described thus: Inhibition of human recombinant HDAC1 using ZMAL (Z-(Ac)Lys-AMC fluorogenic substrate incubated for 90 mins by fluorescence method.
The target in data set [1] is Histone deacetylase 9 (Homo sapiens) (UniProt Q9UKV0). The data set can be described thus: Inhibition of human recombinant HDAC9 using fluorogenic trifluoroacetyl lysine as substrate at 10 uM by fluorescence method. In short, it runs like this:
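Selectivity profile across HDAC isoforms 1–11 at a single concentration of 10 μM, run in duplicate.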

Data set [2] can be described thus: Neurotoxicity against rat CGN cells assessed as cell viability at 5 uM incubated for 24 hrs by MTT assay. The data set is classed as toxicity, cell-based. To be noted: read-out: Activity. In short, it runs like this:
(§1)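 Primary rat cerebellar granule neuron cultures were exposed for 24 h to 5, 25 or 50 μM. Viability was measured by MTT and expressed as percentage of untreated controls, as mean ± SE of at least three experiments, each run in triplicate.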
For orientation: Tetrazolium dyes change colour on reduction, which living cells bring about.

Data set [3] deals with N9. The data set can be described thus: Immunomodulatory activity in mouse N9 cells assessed as reduction in LPS-induced MRC1 expression at 5 to 25 uM incubated for 24 hrs by Western blot analysis. The data set is classed as functional, cell-based. In short, it runs like this:
(§2)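 N9 mouse microglial cells stimulated with LPS (100 ng/mL) and treated at 5 and 25 μM. iNOS and MRC1 levels were read by Western blot with GAPDH as loading control. Densitometry is expressed as percentage of LPS-only cells, as mean ± SE of three independent experiments.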

In data set [4] the target is Histone deacetylase (Mus musculus) (UniProt Q8VH37+Q9Z2V6+Q9Z2V5+O09106+Q8C2B3+P70288+O88895+Q91WA3+Q99N13+Q6NZM9+Q6P3E7). As to conditions: at 5 to 25 µM.
Data set [5] can be described thus: Neurotoxicity against rat CGN cells assessed as cell viability at 50 uM incubated for 24 hrs by MTT assay. The data set is classed as toxicity, cell-based. As to conditions: read-out: Activity. In short, it runs like this:
as §1

Data set [6] has as its system N9. The data set is described as follows: Immunomodulatory activity in mouse N9 cells assessed as increase in LPS-induced MRC1 expression at 25 uM incubated for 24 hrs by Western blot analysis. In kind it is functional, cell-based. In short, it runs like this: as §2
In general terms: A western blot detects proteins with antibodies after separation by electrophoresis.

Sequence of Histone deacetylase 9 (Homo sapiens) (Q9UKV0 whole entry, canonical isoform): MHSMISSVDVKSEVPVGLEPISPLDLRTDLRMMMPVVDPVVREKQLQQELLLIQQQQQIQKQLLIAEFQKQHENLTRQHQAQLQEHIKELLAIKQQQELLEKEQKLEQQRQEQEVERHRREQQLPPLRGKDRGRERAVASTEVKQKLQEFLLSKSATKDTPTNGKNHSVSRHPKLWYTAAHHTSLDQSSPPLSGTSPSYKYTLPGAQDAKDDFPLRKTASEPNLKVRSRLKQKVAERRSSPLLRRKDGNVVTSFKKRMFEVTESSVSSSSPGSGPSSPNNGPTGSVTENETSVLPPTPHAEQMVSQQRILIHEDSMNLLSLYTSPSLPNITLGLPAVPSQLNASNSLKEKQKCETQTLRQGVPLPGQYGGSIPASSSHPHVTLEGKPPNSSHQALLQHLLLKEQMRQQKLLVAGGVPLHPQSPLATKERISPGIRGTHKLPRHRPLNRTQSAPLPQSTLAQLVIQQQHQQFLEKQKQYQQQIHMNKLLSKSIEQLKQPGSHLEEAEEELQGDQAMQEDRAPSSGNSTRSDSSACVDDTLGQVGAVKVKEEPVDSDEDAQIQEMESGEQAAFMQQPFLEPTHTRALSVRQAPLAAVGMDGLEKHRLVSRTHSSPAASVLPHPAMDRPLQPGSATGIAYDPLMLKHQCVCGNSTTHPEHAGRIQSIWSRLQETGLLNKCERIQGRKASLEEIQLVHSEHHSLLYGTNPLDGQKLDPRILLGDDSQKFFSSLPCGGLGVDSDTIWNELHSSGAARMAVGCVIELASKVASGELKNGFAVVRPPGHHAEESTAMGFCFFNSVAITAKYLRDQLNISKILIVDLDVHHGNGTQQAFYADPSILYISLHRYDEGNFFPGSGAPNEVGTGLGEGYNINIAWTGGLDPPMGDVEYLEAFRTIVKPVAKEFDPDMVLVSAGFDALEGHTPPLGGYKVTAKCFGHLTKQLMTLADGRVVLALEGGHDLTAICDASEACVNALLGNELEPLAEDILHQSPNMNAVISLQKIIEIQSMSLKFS
Sequence of Histone deacetylase 1 (Q13547 whole entry): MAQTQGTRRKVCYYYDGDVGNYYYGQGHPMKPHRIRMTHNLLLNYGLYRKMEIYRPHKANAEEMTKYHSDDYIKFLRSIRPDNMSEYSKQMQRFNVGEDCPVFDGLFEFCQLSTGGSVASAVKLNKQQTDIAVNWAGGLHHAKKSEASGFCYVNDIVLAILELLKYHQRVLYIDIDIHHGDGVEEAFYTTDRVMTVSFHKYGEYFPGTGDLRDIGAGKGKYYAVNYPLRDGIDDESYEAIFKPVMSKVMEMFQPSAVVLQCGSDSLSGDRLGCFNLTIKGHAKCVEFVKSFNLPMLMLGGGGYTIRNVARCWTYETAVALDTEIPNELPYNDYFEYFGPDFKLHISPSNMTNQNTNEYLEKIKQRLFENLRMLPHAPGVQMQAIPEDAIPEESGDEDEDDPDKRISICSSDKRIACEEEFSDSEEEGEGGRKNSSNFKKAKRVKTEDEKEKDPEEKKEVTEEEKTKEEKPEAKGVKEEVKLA

In general, IC50 refers to the concentration that inhibits the measured activity by half. As to `COc1cccc(CCCCCCCC(=O)NO)c1`, the IC50 on Histone deacetylase 1 was determined as 316 nM. Also, the inhibition entry in data set [1] is “inactive”. Further, in data set [2], the viability at 24 h, 5 µM was no more than 50%. For the same molecule, the Activity entry with N9 [3] was “Dose-dependent effect”. For the same molecule, the inhibition entry in data set [4] was “Active”.

For the molecule `COC(=O)c1c(CCCCCCCC(=O)NO)cccc1OC`, at Histone deacetylase 1, the IC50 came to 775 nM. Moreover, the inhibition entry in data set [1] was “inactive”. For the same molecule, the viability at 24 h, 50 µM in data set [5] is greater than 80%. In the data set with N9 [6], the outcome was Active. Further, the inhibition result in data set [4] is “Active”.
